# Rows were chosen to be rich in hits. Some 2.4% of all compounds tested hit in one or more screens of this group.
# ANO1 activ – activates or potentiates the mouse TMEM16A chloride channel. HEK293 TMEM16A/YFP-H148Q/I152L, iodide quench fluorescence; active compounds read low. B-score at 10 µM. actives 0.3% (n = 340,000). AID 623877. Q8BHY3;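 active means fluorescence-ratio B-score plate-corrected deviation score at least 3 library SD below zero, with starting fluorescence score within 5 deviations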;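 further: channel opened by trigger with iodide after compound preincubation; score built on the fluorescence ratio of max minus min over baseline; more negative score means more quench and so TMEM16A activation or potentiation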
# Apaf1 inhib – human Apaf-1 inhibition | O14727 | inhibition, % at 20 µM | actives 0.71% (n = 330,000) | reconstituted apoptosome caspase-3 activity, DEVD-Rh110 fluorescence | AID 489030; active means inhibition of at least 40% at 20 µM;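 further: plate controls were DMSO wells for no effect and DEVD-CHO caspase inhibitor wells for full effect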
#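 System: Apoptosome proteins | Medium: Hepes pH 7.5 with detergent and BSA | Also added: Cytochrome c trigger plus (Z-DEVD)2-Rh110 caspase-3 substrate | Incubation: 30 min compound preincubation, 50 min activation, room temperature | Detection: Rhodamine 110 fluorescence at Ex 480/Em 540 nm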
# FID counter – displaces DNA intercalator in HCV helicase counter-screen | DNA fluorescent intercalator displacement, fluorescence | inhibition, % at 7.9 µM | actives 0.17% (n = 290,000); in the data active means inhibition above about 37%;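 further: 0% = vehicle and 100% = reference compound; higher means more ethidium bromide displaced from hairpin DNA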
# ANO1 block – blocks the mouse calcium-activated chloride channel TMEM16A | Q8BHY3 | HEK293 TMEM16A/YFP iodide influx fluorescence, ionomycin | normalized B-score (activity score, 25-100; higher = stronger inhibition) at 10 µM | actives 1.2% (n = 310,000);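 active means ratio plate-corrected score three or more library SD toward inhibition, starting fluorescence score within five deviations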;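 further: score derived from kinetic fluorescence span divided by baseline fluorescence per well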
# UBC13 polyUb – inhibitors of human UBC13 polyubiquitin chain formation; inhibition, % at 20 µM; TR-FRET; P61088; actives 0.47% (n = 330,000); in the data active means inhibition above about 45%, passing the limit was not always enough
# * marks the source's active call; other numbers are inactive results; i = inactive; nt = not tested or not shown.
SMILES,ANO1 activ,Apaf1 inhib,FID counter,ANO1 block,UBC13 polyUb
CC(C)C1Nc2ccc(S(N)(=O)=O)cc2C2C=CCC21 (configuration not stated),i,38.6,3.8,i,0.6
Cc1ccc(S(=O)(=O)N2CCC(=O)N(C(COCc3cccc(C(F)(F)F)c3)Cc3ccccc3)CC2)cc1 (configuration not stated),-19.3*,19.6,-22.7,i,6.0
N=C1C(=O)NC(=O)C1c1ccccc1 (configuration not stated),i,nt,nt,nt,nt
Cc1nc2ccc(NC(=O)c3cc([N+](=O)[O-])cc([N+](=O)[O-])c3Cl)cc2s1,-5.71*,nt,-0.1,i,nt
Cc1cc(Nc2ccccc2Cl)c2ccccc2n1,i,-1.1,nt,i,4.7
C/C(=N\NC(=O)c1cccc(N/N=C(\C)c2ccc([N+](=O)[O-])cc2)c1)c1ccc([N+](=O)[O-])cc1,i,-15.9,-4.0,i,-68.0
CC1CCC(C(C)C)C(OC(=O)Cn2c(-c3ccc(F)cc3)[n+](C)c3ccccc32)C1 (configuration not stated),i,29.5,8.1,100*,15.3
O=C(COC(=O)c1ccccn1)Nc1ccc(S(=O)(=O)N2CCOCC2)cc1,i,-3.8,2.7,25*,-2.0
CC(C)(C)NC(=O)CN(C(=O)c1csnn1)c1cccc2c1CCCC2,i,-3.6,-18.8,i,10.5
CC(C)c1csc(CN2CCN(Cc3ccc(F)cc3)C(CCO)C2)n1 (configuration not stated),i,0.8,-10.9,i,4.7
CN(C)CCn1c2ccccc2c2nc3ccc([N+](=O)[O-])cc3cc21,i,-2.9,48.4*,i,-4.9
O=C1C[C@H]2[C@H](CO)[C@@H](OC(=O)c3ccc(-c4ccccc4)cc3)C[C@H]2O1,i,-2.5,-10.9,25*,7.4
CCOc1ccc(N)c(SSc2cc(OCC)ccc2N)c1,i,18.3,-13.6,i,-34.5
CCN(CC)c1ccc(C=Nc2ccc(C)cc2C)c(O)c1,i,4.8,3.4,i,18.3
Cc1ccc(S(=O)(=O)N2CCN(c3ccc([N+](=O)[O-])c4cccnc34)CC2)cc1,i,46.6*,0.3,i,-37.9
CCOC(=O)c1cnc2c(Cl)c(Cl)ccc2c1NCCN1CCOCC1,i,19.2,-20.4,i,7.6
Cc1ccc(-c2c[n+](CC(=O)Nc3nc(-c4ccc(F)cc4)cs3)c3n2CCC3)cc1,i,29.9,44.4*,i,15.5
COc1ccc(O[C@H]2C=C[C@@H](c3ccccc3)O[C@@H]2CO/N=C(\C)CCC(=O)OC[C@H]2O[C@H](c3ccccc3)C=C[C@@H]2Oc2ccc(OC)cc2)cc1,nt,9.7,-12.5,i,-22.3
CCSc1nsc(NC(=O)Nc2cccc(F)c2)n1,i,-2.9,5.2,100*,8.3
N/C(=N\OC(=O)c1ccc(Cl)cc1Cl)c1ccccc1,i,0.5,2.8,i,-0.1
COc1ccc(CSc2ccc(S(=O)(=O)N3CCCCC3)cn2)cc1F,-22.5*,-0.1,nt,nt,0.3
CCOC(=O)c1sc(N)nc1C(C)(C)C,i,-1.2,-5.3,i,4.5
O=C(O)CCn1c(=O)oc2cc(S(=O)(=O)N3CCCC3)ccc21,i,15.3,nt,nt,-7.0
C=C(C)c1cccc(C(C)(C)NC(=O)N2CCN(c3ccc(OC)cc3)CC2)c1,i,15.3,-8.6,i,-6.2
O=C(COc1cccc2ccccc12)N/N=C/c1ccccc1OCc1ccc(C(=O)O)cc1,i,25.9,-20.3,100*,-17.3
SMILES,ANO1 activ,Apaf1 inhib,FID counter,ANO1 block,UBC13 polyUb
CCN(CC)C(C)C#CCC(c1ccccc1)c1ccccc1 (configuration not stated),nt,nt,17.9,nt,nt
N#Cc1cc(Cl)c(N2CCOCC2)cc1C#N,i,-2.3,-7.4,i,2.0
CCOC(=O)c1c(NC(=O)COc2ccccc2)sc2c1CC(C)(C)NC2(C)C,i,8.9,12.0,i,39.9
Cc1ccc(-c2nc(CCNC(=O)c3ccco3)cs2)cc1,i,1.8,nt,25*,-12.1
Cc1ccc(CNC(=O)N[C@@H](Cc2ccccc2)C(=O)O)cc1,i,-2.0,1.6,i,2.6
COc1cc(C2Nc3cccc4cccc(c34)N2)cc(OC)c1OC(C)=O,i,40.6*,-12.3,i,-56.6
CC1(C)CC(=O)C2=C(C1)NC(SCC(=O)Nc1ccccc1)=C(C#N)C21CCCCC1,i,19.6,-0.5,i,0.0
Nc1c(C(=O)N2CCCCCC2)oc2ccccc12,i,14.0,-26.2,i,-2.9
CC(=O)Nc1ccc(NC(=O)COc2cc(O)c3c(c2)OC(C)(C)CC3=O)cc1,i,-5.5,-24.9,i,11.9
CCOC(=O)c1cnc2c(ccc3ccccc32)c1NCCCN(C)C,i,9.6,81.1*,i,22.6
O=C(N/N=C/c1ccco1)c1cccc(N2Cc3ccccc3C2)c1,i,-11.4,-16.7,i,-25.1
N#Cc1c(N)sc2c1CCN(CCc1ccccc1)C2,i,4.7,-1.7,25*,-7.0
CCc1oc2ccccc2c1C(=O)c1cc(Br)c(O)c(Br)c1,i,-6.6,-20.3,100*,-9.6
O=C(C1CC(=O)N(c2ccc(F)cc2)C1)N1CCC(c2nc3ccccc3[nH]2)CC1 (configuration not stated),i,-1.5,nt,i,-1.9
CCOC(=O)C1Nc2ccc(C(F)(F)F)cc2C2c3ccccc3CC12 (configuration not stated),i,29.3,nt,i,23.3
O=C(NNC(=S)Nc1cccc2ccccc12)c1cccc(Br)c1,i,4.5,-14.7,25*,-18.1
CN(Cc1nc(-c2ccc(Cl)cc2)no1)C(=O)c1ccc2c(c1)OCO2,i,20.4,nt,25*,-8.7
N#Cc1c2c(c(-n3cnc4ccccc43)n3c1nc1ccccc13)CCC2,i,44.9*,-1.8,i,-0.1
COc1cccc(N=Nc2c(=O)[nH]n3c(=O)cc(C)[nH]c23)c1,-20.7*,17.6,-7.4,i,-167.7
CC(=O)c1cccc(NC(=S)NCc2ccccc2)c1,i,8.0,-3.8,i,2.7
CC(C)(C)n1nnnc1C(c1ccccn1)N(Cc1ccccc1)Cc1ccc(Cl)cc1 (configuration not stated),-5.06*,27.4,-24.5,i,-7.4
O=C(NNc1c(F)c(F)cc(F)c1F)c1ccco1,i,0.3,nt,nt,2.4
Cc1ccc(C(=O)OCC(=O)Nc2cc(S(=O)(=O)N3CCOCC3)ccc2C)cc1,i,5.2,-24.2,i,-0.5
CC(OC(=O)c1cccc(S(=O)(=O)Nc2cccc(C(F)(F)F)c2)c1)C(=O)Nc1ccc2c(c1)OCCO2 (configuration not stated),i,18.6,-5.2,100*,-10.0
Cc1cccc(C(=O)OCC(=O)N2CC(=O)Nc3ccccc32)c1C,i,16.7,nt,nt,-4.7
FC(F)(F)c1ccc(C2[C@H]3CN(Cc4ccc(-c5ccccc5)cc4)[C@H](c4ccccc4)C34CC2(c2ccccc2)C4)cc1 (some centres not stated),nt,30.0,nt,i,-8.9
COc1ccc(Cc2noc(CN3CCN(Cc4csc(C)n4)CC3)n2)cc1OC,i,0.2,-10.6,i,1.0
COc1ccc2c3c(cccc13)N(C)N=C2C,i,72.8*,6.5,i,-51.5

# Screens as filed in PubChem.
